Test [1] deals with M21. Kind of test: Induction of beta2-tubulin alkylation in human M21 cells at 2 times GI50 by Western blot analysis. The test is classed as cell-based. An outline of the steps: (§1)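 Floating and adherent cells were pooled and lysed in boiled Laemmli buffer; protein was measured by Lowry. 20 µg per lane ran on 10% SDS-PAGE and was blotted with anti-βII-tubulin (1:500), HRP anti-mouse (1:2500) and ECL. Alkylation was scored as a faster-migrating βII-tubulin band.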

In test [2] the test system is M21. Kind of test: Induction of beta2-tubulin alkylation in human M21 cells at 50 nM by Western blot analysis. The test is classed as cell-based. An outline of the steps:
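Same M21 Western blot workflow (pooled cells, Laemmli lysis, 20 µg on 10% SDS-PAGE, anti-βII-tubulin 1:500, ECL), except that vinblastine, colchicine and paclitaxel were applied at 50 nM for 16, 24 and 48 h at 37 °C. The alkylated form appeared as a lower-apparent-MW band.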
A general note: A western blot detects proteins with antibodies after separation by electrophoresis.

Test [3] relates to M21. Kind of test: Inhibition of nuclear translocation of thioredoxin-1 from cytosol in human M21 cells at 50 nM after 16 hrs by immunocytofluorescence. The test is classed as functional, cell-based. In a few lines:
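Reference agents colchicine or vinblastine were applied at 50 nM to M21 cells on fibronectin-coated coverslips. Cells were fixed in formaldehyde, permeabilized with saponin, and stained with anti-Trx-1 (1:200, 2 h, 37 °C) and Alexa-488 secondary. Nuclear versus cytosolic Trx-1 was assessed by confocal microscopy.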

The subject of test [4] is MCF7. Nature of the test: Antiproliferative activity against human MCF7 cells after 48 hrs by sulforhodamine B method. The format is functional. As to conditions: MCF7, 48 h. An outline of the steps:
(§2)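 Seeding per well: 5 × 10³ HT-29 cells, or 3.5 × 10³ M21 or MCF-7 cells. Drugs were dissolved fresh in DMSO and serially diluted in medium (final range 100 to 0.3), with DMSO held at 0.12%. Cells were exposed for 48 h, fixed with cold TCA (10% final, 1 h, 4 °C) and stained with 0.1% SRB for 15 min. Dye was solubilized in 10 mM Tris and read at A585. Day-0 OD was subtracted, inhibition was calculated against DMSO cells, and n ≥ 3.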

The test system of test [5] is M21. Nature of the test: Antiproliferative activity against human M21 cells after 48 hrs by sulforhodamine B method. The format is functional. The note with it: M21, 48 h. An outline of the steps:
as §2

The test system of another test is HT-29. Kind of test: Antiproliferative activity against human HT29 cells after 48 hrs by sulforhodamine B method. The test is classed as functional. As to conditions: HT-29, 48 h. In a few lines:
as §2
A general note: In SRB staining, fixed cells bind dye roughly in proportion to their protein.

In test [6] the test system is MCF7. Kind of test: Cell cycle arrest in human MCF7 cells assessed as accumulation at G0/G1 phase at 2 times GI50 after 24 hrs by flow cytometry. The test is classed as functional. In a few lines: (§3)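 Cells were trypsinized, PBS-washed, fixed in ice-cold ethanol, and stained with propidium iodide plus RNase for 30 min at room temperature. G0/G1, S and G2/M fractions were measured by flow cytometry.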

For test [7], the system named is MCF7. Nature of the test: Cell cycle arrest in human MCF7 cells assessed as accumulation at S phase at 2 times GI50 after 24 hrs by flow cytometry. The format is functional. In a few lines: as §3
The test system of test [8] is MCF7. Kind of test: Cell cycle arrest in human MCF7 cells assessed as accumulation at G2/M phase at 2 times GI50 after 24 hrs by flow cytometry. The format is functional. An outline of the steps:
as §3
(In flow cytometry, cells or beads pass a laser one at a time.)

Test [9] concerns M21. Kind of test: Induction of beta2-tubulin alkylation in human M21 cells at 2 times GI50 after 48 hrs by Western blot analysis. The format is cell-based. An outline of the steps: as §1
In test [10] the test system is M21. Nature of the test: Inhibition of nuclear translocation of thioredoxin-1 from cytosol in human M21 cells at 2 times GI50 after 16 hrs by immunocytofluorescence. The test is classed as functional, cell-based. An outline of the steps: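 Cells were fixed in 3.7% formaldehyde (20 min), permeabilized with 0.1% saponin and blocked with 3% BSA. Staining used anti-Trx-1 monoclonal (1:200, 2 h, 37 °C) and Alexa-488 anti-mouse IgG (1:1000, 1 h). Trx-1 cytosol/nucleus localization was read by confocal immunofluorescence.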

Test [11] deals with M21. Kind of test: Induction of beta2-tubulin alkylation in human M21 cells at 2 times GI50 after 24 hrs by Western blot analysis. The test is classed as cell-based. In a few lines: as §1
In test [12] the test system is M21. Kind of test: Stimulation of nuclear translocation of thioredoxin-1 from cytosol in human M21 cells at 25 µM after 16 hrs by immunocytofluorescence.

Activity calls are given as the source filed them. The rule behind the calls is not given here.

`COc1cc2c(c(OC)c1OC)-c1ccc(OC)c(=O)cc1[C@@H](NC(C)=O)CC2`: the result in the test with M21 [1], in the test with M21 [2] and in the test on M21 [3] was inactive.

`O=C(NCCCl)Nc1ccc2c(c1)CCCC2`: the GI50 in the test with MCF7 [4] was 7.3 µM; in the test with M21 [5], 3.7 µM; with HT-29, 2000 nM. The figures for the Activity in the test with MCF7 [6], in the test on MCF7 [7] and with MCF7 [8] were 10%, 49% and 41%, respectively. Moreover, the outcome with M21 [9] and in the test with M21 [10] was Active.

On to `CC1(C)CCC(C)(C)c2cc(NC(=O)NCCCl)ccc21`, for which the GI50 in the test with MCF7 [4] turned out to be 4.2 µM; with M21 [5] it was 2.6 µM; in the test on HT-29, 1300 nM. Moreover, the figures for the Activity in the test with MCF7 [6], in the test with MCF7 [7] and in the test with MCF7 [8] were 6%, 20% and 74%, respectively. In addition, the result with M21 [11] and in the test with M21 [9] was Active. In addition, the result in the test on M21 [10] was inactive.

With `CCCCCCc1ccc(NC(=O)NCCCl)cc1`, the GI50 in the test on MCF7 [4] worked out at 6.5 µM; with M21 [5], 3.8 µM; in the test with HT-29 it was 2900 nM. Besides, the Activity in the test with MCF7 [6] turned out to be 16%; in the test on MCF7 [7], 41%; in the test on MCF7 [8], 43%. Besides, the outcome with M21 [9] was Active. In the test with M21 [10], the outcome was inactive.

In the case of `CC[C@]1(O)C[C@@H]2CN(CCc3c([nH]c4ccccc34)[C@@](C(=O)OC)(c3cc4c(cc3OC)N(C)[C@H]3[C@@](O)(C(=O)OC)[C@H](OC(C)=O)[C@]5(CC)C=CCN6CC[C@]43[C@@H]65)C2)C1`, the outcome in the test with M21 [1], with M21 [2] and in the test with M21 [3] was inactive.

On to `CCC(C)SSc1ncc[nH]1` (configuration not stated) [PX-12], for which the Activity amounted to 29% in the test with MCF7 [6], 13% in the test on MCF7 [7] and 58% in the test on MCF7 [8]. In addition, the result in the test with M21 [1] was inactive. The result in the test with M21 [12] was Active.

`CC(=O)O[C@H]1C(=O)[C@@]2(C)[C@H]([C@H](OC(=O)c3ccccc3)[C@]3(O)C[C@H](OC(=O)[C@H](O)[C@@H](NC(=O)c4ccccc4)c4ccccc4)C(C)=C1C3(C)C)[C@]1(OC(C)=O)CO[C@@H]1C[C@@H]2O` [PACLITAXEL]: the Activity in the test on MCF7 [6] was found to be 9%; in the test on MCF7 [7] it was 11%; in the test with MCF7 [8] it was 80%. Moreover, the result with M21 [1], in the test on M21 [2] and in the test with M21 [3] was inactive.

On to `O=C(NCCCl)Nc1ccc2ccccc2c1`, for which the Activity in the test on MCF7 [6] is 17%; in the test on MCF7 [7], 38%; with MCF7 [8], 45%. In addition, in the test on M21 [9], the outcome was Active. For the same compound, the result in the test with M21 [10] was inactive.

One may read the GI50 as the concentration at which growth is held to half of that of the control. A low value points to greater sensitivity of the cells.

For the origin of these results see ChEMBL document CHEMBL1155843, “Selective alkylation of beta(II)-tubulin and thioredoxin-1 by structurally related subsets of aryl chloroethylureas leading to either anti-microtubules or redox modulating agents” (2008).
